Here are results for 13 compounds from ChEMBL document CHEMBL1136692, “Pharmacokinetic optimization of 3-amino-6-chloropyrazinone acetamide thrombin inhibitors. Implementation of P3 pyridine N-oxides to deliver an orally bioavailable series containing P1 N-benzylamides” (Bioorg Med Chem Lett, 2003).

The species entered for data set [1] is Homo sapiens. The experiment in a line: Concentration required to double the activated partial thromboplastin time (aPPT) in human plasma. Type of data set: functional, cell-free. The procedure, abridged: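 Anticoagulant assay in human plasma. The value is the concentration of inhibitor that doubles the activated partial thromboplastin time (2×aPTT).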
The species entered for data set [2] is Homo sapiens. The experiment in a line: Human microsome stabilities are reported as the ratio of the % remaining after a 1 hr incubation versus the internal standard thrombin inhibitor. It counts as functional. On the set-up: unit not given here.
The nature of data set [3]: t1/2 in dog. Type of data set: ADME, organism-based, Canis lupus familiaris. The following applies: in vivo. The procedure, abridged:
(§1)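 Dog pharmacokinetics after oral dosing at 1 mg/kg, or at 0.7 or 0.5 mg/kg where footnoted. Cmax (µM) and oral half-life (h) from plasma levels.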

The nature of data set [4]: Partition coefficient (logP) of the compound. The note with it: octanol/water. Type of data set: physicochemical.
The target in a further data set is Prothrombin (Homo sapiens, UniProt P00734). The experiment in a line: Inhibitory activity against human thrombin.
The nature of data set [5]: Maximum plasma concentration (Cmax) in dog at a dose of 1 mg/kg. On the set-up: dose 1 mg/kg. It counts as ADME, organism-based, Canis lupus familiaris. In a few lines:
as §1

In general, half-life refers to how long it takes for the measured level to halve. As a reminder, the logP is a log measure of how a compound divides between an organic and an aqueous phase. Broadly, the Ki is a measure of affinity in units of concentration, obtained from inhibition or displacement. A word on the Cmax: it is the peak of the concentration-time curve.

In the data set listed under Homo sapiens [1], `O=C(Cn1c(Cl)cnc(NCC(F)(F)c2cccc[n+]2[O-])c1=O)NCc1c(F)cccc1F` had a Concentration of 0.33 µM. Further, the Ratio in the data set filed under Homo sapiens [2] was found to be 3.4. In data set [3], this compound showed a half-life of 6.2 h. For the same compound, in data set [4], the logP stood at 1.23. The compound also yielded a Ki at Prothrombin of 0.85 nM. For the same compound, the concentration in data set [5] peaked (Cmax) at 210 nM.

`COc1cccc(CNC(=O)Cn2c(Cl)cnc(NCC(F)(F)c3cccc[n+]3[O-])c2=O)c1` returned a Concentration in the data set filed under Homo sapiens [1] of 0.43 µM. For the same compound, the Ratio in the data set listed under Homo sapiens [2] came out at 0.71. In data set [3], this compound gave a half-life of 2.8 h. In addition, in data set [4], the logP was 1.31. This compound also displayed a Ki at Prothrombin of 1.2 nM. Moreover, the Cmax in data set [5] worked out at 1220 nM.

For `O=C(Cn1c(Cl)cnc(NCC(F)(F)c2cccc[n+]2[O-])c1=O)NCc1ccccc1OC(F)(F)F`, the Concentration in the data set listed under Homo sapiens [1] was determined as 0.81 µM. In addition, the Ratio in the data set filed under Homo sapiens [2] is 0. For the same compound, in data set [3], the half-life was 3 h. The compound further displayed a logP in data set [4] of 2.34. The same compound had an inhibition constant (Ki) at Prothrombin of 2.4 nM. Further, the Cmax in data set [5] stood at 1670 nM.

`O=C(Cn1c(Cl)cnc(NCC(F)(F)c2cccc[n+]2[O-])c1=O)NCc1cccc(OC(F)F)c1` gave a Concentration in the data set filed under Homo sapiens [1] of 0.97 µM. For the same compound, the Ratio in the data set filed under Homo sapiens [2] came out at 0.54. This compound also showed a half-life in data set [3] of 4.8 h. In addition, the logP in data set [4] turned out to be 1.73. Affinity on Prothrombin was put at a Ki of 7 nM. Besides, the Cmax in data set [5] came out at 120 nM.

In the data set listed under Homo sapiens [1], `O=C(Cn1c(Cl)cnc(NCC(F)(F)c2cccc[n+]2[O-])c1=O)NCc1ccccc1OC(F)F` gave a Concentration of 0.69 µM. For the same compound, in the data set listed under Homo sapiens [2], the Ratio amounted to 0. The half-life in data set [3] is 2.8 h. In data set [4], this compound had a logP of 1.63. At Prothrombin, the Ki was found to be 3 nM. Besides, the Cmax in data set [5] stood at 2030 nM.

Take `O=C(Cn1c(Cl)cnc(NCC(F)(F)c2cccc[n+]2[O-])c1=O)NCc1cc(F)ccc1C(F)(F)F`: the Concentration in the data set listed under Homo sapiens [1] was found to be 0.63 µM. The Ratio in the data set filed under Homo sapiens [2] was 0. The compound also showed a half-life in data set [3] of 2.8 h. Also, the logP in data set [4] was determined as 1.99. On Prothrombin, the Ki is 1.7 nM. The compound further yielded a Cmax in data set [5] of 990 nM.

Take `O=C(Cn1c(Cl)cnc(NCC(F)(F)c2cccc[n+]2[O-])c1=O)NCc1ccccc1OCC(F)(F)F`: in the data set listed under Homo sapiens [1], the Concentration amounted to 0.58 µM. Moreover, in the data set listed under Homo sapiens [2], the Ratio turned out to be 0. The compound further had a half-life in data set [3] of 2.5 h. Further, in data set [4], the logP turned out to be 1.93. The compound further registered a Ki on Prothrombin of 1.8 nM. In data set [5], this compound returned a maximum concentration (Cmax) of 2290 nM.

In the case of `O=C(Cn1c(Cl)cnc(NCC(F)(F)c2cccc[n+]2[O-])c1=O)NCc1ccccc1Cl`, the Concentration in the data set listed under Homo sapiens [1] stood at 0.54 µM. The Ratio in the data set filed under Homo sapiens [2] came out at 0.15. Moreover, the half-life in data set [3] was 2.9 h. This compound also registered a logP in data set [4] of 1.89. Besides, the Ki at Prothrombin worked out at 2.5 nM. Moreover, the Cmax in data set [5] was 700 nM.

The compound `Cc1cccc(CNC(=O)Cn2c(Cl)cnc(NCC(F)(F)c3cccc[n+]3[O-])c2=O)c1` displayed a Concentration in the data set filed under Homo sapiens [1] of 0.3 µM. For the same compound, in the data set listed under Homo sapiens [2], the Ratio was 0.58. The half-life in data set [3] is 1.1 h. The compound also showed a log partition coefficient (logP) in data set [4] of 1.81. Besides, the Ki at Prothrombin amounted to 0.8 nM. Moreover, the Cmax in data set [5] was 2190 nM.

`O=C(Cn1c(Cl)cnc(NCC(F)(F)c2cccc[n+]2[O-])c1=O)NCc1cc(Cl)ccc1Cl`: the Concentration in the data set listed under Homo sapiens [1] turned out to be 0.39 µM. Further, the Ratio in the data set listed under Homo sapiens [2] came out at 1.04. Besides, the half-life in data set [3] was 2.1 h. This compound also gave a logP in data set [4] of 2.61. Further, at Prothrombin, the Ki is 0.087 nM. The compound further returned a peak concentration (Cmax) in data set [5] of 110 nM.

For `Cc1ccccc1CNC(=O)Cn1c(Cl)cnc(NCC(F)(F)c2cccc[n+]2[O-])c1=O`, the Concentration in the data set listed under Homo sapiens [1] was 0.77 µM. Further, the half-life in data set [3] is 3.6 h. In addition, the logP in data set [4] turned out to be 1.74. The same compound had a Cmax in data set [5] of 1760 nM.

In the data set filed under Homo sapiens [1], `O=C(Cn1c(Cl)cnc(NCC(F)(F)c2cccc[n+]2[O-])c1=O)NCc1ccccc1` gave a Concentration of 0.94 µM. For the same compound, in the data set listed under Homo sapiens [2], the Ratio was determined as 1.3. In data set [3], the half-life was 6.3 h. The compound also had a logP in data set [4] of 1.23. The compound also returned a Ki on Prothrombin of 7 nM. The Cmax in data set [5] stood at 3200 nM.

Turning to `O=C(Cn1c(Cl)cnc(NCC(F)(F)c2ccccn2)c1=O)NCc1ccccc1F`, the Concentration in the data set filed under Homo sapiens [1] was 1.24 µM. This compound also returned a Ki on Prothrombin of 4.8 nM. The peak level in data set [5] (Cmax) was 17 nM.
